SMILES strings stand for the structures. Values after ≈ are worked out from the molar mass of the structure shown.

Here are results for 32 compounds from ChEMBL document CHEMBL1828561, “Identification of a potent and selective free fatty acid receptor 1 (FFA1/GPR40) agonist with favorable physicochemical and in vitro ADME properties” (J Med Chem, 2011).

Data set [1] deals with T1, Free fatty acid receptor 1 (Homo sapiens, UniProt O14842). Briefly: Agonist activity at human FFA1 receptor expressed in human 1321N1 cells assessed as calcium mobilization by fluorescence spectrophotometry. The class given is functional, cell-based.
For data set [2], the target named is T1, Free fatty acid receptor 1. Briefly: Agonist activity at human FFA1 receptor expressed in human 1321N1 cells assessed as calcium mobilization by fluorescence spectrophotometry relative to 10 uM TUG-20. It counts as functional, cell-based. An outline of the steps:
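Human FFA1 stably expressed in 1321N1 cells kept under G418 selection, 30000–40000 cells/well. After 24 h, washed in Krebs-HEPES pH 7.4 and loaded 1 h at 37 °C with 1.5 μM Oregon Green 488 BAPTA-1/AM. Compound injected at 10-fold concentration at 37 °C; fluorescence ex 485/em 520 nm over 50 × 0.4 s. Efficacy as % of maximal response to 10 μM TUG-20.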
On the technique in general: A change in cytosolic calcium serves as a functional read-out for many receptors and channels.

Data set [3] can be described thus: Apparent permeability across methotrexate treated human HT-29 cells. It counts as ADME, cell-based. An outline of the steps: (§1)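 HT29-MTX mucus-producing cells, passage 32, grown 23 days (TEER > 750 Ω cm²). Compound at 100 μM (10 mM DMSO stock diluted 1:100 in buffer). […] Non-permeated drug measured for recovery. Monolayer integrity checked by 20 μM carboxyfluorescein after 1 h and TEER.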

Data set [4] in a line: Permeability across methotrexate treated human HT-29 cells assessed as compound recovery. As to conditions: read-out: Activity. The class given is ADME, cell-based. An outline of the steps:
as §1

Data set [5] can be described thus: Aqueous solubility of the compound in PBS at pH 7.4. The class given is physicochemical. An outline of the steps: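 Solubility measured in PBS at pH 7.4.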
A short description of data set [6]: Octanol-phosphate buffer partition coefficient, log D of the compound at pH 7.4 by HPLC analysis. The class given is physicochemical.
A short description of data set [7]: Chemical stability of the compound in PBS at 37 degC for 12 days. It counts as physicochemical. Particulars: read-out: Stability. The gist of the method:
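Stability followed in PBS at 37 °C over 12 days.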

Data set [8] in a line: Plasma protein binding in human. The class given is ADME, cell-free. Particulars: read-out: PPB (converted).
The test system of data set [9] is Liver. Briefly: Metabolic stability in human liver S9 fraction. It counts as ADME, subcellular.
For data set [10], the target named is T2, CYP1A2 (Homo sapiens, UniProt P05177).
T2 sequence (P05177 whole entry): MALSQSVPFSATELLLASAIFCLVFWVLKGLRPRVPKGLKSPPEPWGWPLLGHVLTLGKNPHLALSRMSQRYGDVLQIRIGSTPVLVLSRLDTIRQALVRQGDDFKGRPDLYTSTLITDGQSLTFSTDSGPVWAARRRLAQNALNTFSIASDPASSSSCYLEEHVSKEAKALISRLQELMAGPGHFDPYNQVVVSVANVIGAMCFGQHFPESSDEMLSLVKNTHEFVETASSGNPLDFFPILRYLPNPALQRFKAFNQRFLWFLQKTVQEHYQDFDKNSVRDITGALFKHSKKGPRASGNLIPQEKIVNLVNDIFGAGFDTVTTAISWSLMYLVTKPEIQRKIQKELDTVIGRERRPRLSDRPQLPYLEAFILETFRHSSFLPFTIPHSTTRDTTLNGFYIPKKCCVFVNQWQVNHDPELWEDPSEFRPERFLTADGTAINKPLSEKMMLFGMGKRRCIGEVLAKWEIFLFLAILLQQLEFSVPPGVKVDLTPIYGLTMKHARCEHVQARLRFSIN
As to the kind of experiment: Inhibition of CYP1A2 at 10 uM. It counts as ADME.

Data set [11] addresses CYP2C9 (Homo sapiens, UniProt P11712). As to the kind of experiment: Inhibition of CYP2C9 at 10 uM. It counts as ADME.
Data set [12] has as its target CYP2C19 (Homo sapiens, UniProt P33261). Briefly: Inhibition of CYP2C19 at 10 uM. The class given is ADME.
The target in data set [13] is CYP2D6 (Homo sapiens, UniProt P10635). As to the kind of experiment: Inhibition of CYP2D6 at 10 uM. The class given is ADME.
Data set [14] deals with CYP3A4 (Homo sapiens, UniProt P08684). Briefly: Inhibition of CYP3A4 at 10 uM. It counts as ADME.
A short description of data set [15]: Inhibition of P-glycoprotein at 100 uM. The gist of the method: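 P-glycoprotein inhibition tested at 100 μM compound.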
Data set [16] can be described thus: Apparent permeability from apical to basolateral side of human Caco2/TC7 cells. It counts as ADME, cell-based. Particulars: Caco-2. The gist of the method:
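Caco-2 TC7 monolayers, apical to basolateral transport at pH 6.5 apical/7.4 basolateral.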
For orientation: Caco-2 monolayers are a common model of the intestinal barrier.

A short description of data set [17]: Octanol-water partition coefficient, log D of the compound at pH 7.4 by HPLC analysis. It counts as physicochemical. An outline of the steps: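 Distribution between n-octanol and water (PBS), pH 7.4, determined experimentally.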

T1 sequence (O14842 whole entry): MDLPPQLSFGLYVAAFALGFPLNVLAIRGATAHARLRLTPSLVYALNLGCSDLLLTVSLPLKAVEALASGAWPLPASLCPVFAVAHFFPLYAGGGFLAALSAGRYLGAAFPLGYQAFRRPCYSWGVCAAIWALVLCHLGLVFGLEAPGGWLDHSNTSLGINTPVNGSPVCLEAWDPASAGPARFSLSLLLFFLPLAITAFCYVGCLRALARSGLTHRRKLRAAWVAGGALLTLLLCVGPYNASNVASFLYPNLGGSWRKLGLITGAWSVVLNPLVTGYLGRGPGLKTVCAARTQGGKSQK
CYP2C19, sequence (P33261 whole entry): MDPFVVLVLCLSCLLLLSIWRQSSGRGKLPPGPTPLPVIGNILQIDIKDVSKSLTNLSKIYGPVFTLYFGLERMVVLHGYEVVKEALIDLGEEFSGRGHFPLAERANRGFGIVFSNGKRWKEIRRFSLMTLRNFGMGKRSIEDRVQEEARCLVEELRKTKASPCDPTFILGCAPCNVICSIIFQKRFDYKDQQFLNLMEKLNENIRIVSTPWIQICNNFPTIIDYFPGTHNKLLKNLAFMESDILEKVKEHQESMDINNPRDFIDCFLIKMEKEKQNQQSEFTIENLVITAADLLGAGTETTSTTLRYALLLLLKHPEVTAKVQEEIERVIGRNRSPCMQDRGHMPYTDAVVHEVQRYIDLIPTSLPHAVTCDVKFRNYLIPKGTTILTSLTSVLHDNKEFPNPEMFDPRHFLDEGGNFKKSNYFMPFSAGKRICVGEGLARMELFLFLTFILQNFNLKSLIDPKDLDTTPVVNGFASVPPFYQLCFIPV
CYP3A4, sequence (P08684 whole entry): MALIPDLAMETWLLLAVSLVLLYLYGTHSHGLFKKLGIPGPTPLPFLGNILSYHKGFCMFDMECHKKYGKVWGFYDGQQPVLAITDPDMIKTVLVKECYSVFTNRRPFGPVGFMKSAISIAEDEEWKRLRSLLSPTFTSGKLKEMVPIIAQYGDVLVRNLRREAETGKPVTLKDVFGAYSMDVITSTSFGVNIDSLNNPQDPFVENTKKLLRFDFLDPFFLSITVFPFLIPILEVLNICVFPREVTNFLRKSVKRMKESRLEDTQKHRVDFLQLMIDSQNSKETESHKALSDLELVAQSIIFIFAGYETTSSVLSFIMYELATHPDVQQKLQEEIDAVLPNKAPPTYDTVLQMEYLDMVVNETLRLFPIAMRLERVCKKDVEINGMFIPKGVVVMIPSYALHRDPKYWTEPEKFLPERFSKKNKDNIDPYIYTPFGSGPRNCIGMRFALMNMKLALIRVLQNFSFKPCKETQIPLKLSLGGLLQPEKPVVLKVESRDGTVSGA
CYP2D6, sequence (P10635 whole entry): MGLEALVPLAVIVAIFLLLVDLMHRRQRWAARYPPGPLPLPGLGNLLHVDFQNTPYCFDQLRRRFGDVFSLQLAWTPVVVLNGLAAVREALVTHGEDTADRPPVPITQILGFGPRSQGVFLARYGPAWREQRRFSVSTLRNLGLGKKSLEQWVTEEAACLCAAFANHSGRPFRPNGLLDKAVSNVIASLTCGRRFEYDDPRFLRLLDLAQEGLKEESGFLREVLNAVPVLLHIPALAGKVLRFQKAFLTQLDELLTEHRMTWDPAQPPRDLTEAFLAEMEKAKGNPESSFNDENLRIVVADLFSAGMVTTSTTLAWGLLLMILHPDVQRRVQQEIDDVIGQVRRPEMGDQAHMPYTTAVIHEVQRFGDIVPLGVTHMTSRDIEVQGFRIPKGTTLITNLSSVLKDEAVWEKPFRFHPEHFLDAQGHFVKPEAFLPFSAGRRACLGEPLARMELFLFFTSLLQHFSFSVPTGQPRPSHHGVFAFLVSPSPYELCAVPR
CYP2C9, sequence (P11712 whole entry): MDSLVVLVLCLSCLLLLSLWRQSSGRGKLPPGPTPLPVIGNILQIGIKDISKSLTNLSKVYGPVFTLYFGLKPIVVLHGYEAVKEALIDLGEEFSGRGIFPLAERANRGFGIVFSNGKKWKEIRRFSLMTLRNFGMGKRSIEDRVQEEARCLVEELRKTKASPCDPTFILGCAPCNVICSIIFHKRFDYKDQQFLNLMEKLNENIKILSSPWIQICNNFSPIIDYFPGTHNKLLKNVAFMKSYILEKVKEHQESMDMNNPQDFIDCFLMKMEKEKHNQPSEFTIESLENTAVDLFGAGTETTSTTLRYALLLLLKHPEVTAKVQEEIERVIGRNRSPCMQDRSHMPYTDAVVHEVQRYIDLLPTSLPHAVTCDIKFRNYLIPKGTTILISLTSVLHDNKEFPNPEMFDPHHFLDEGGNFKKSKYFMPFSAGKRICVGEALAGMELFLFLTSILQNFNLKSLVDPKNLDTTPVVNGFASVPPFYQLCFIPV

A word on the EC50: it is the concentration that produces a half-maximal response. For `Cc1cccc(C#Cc2ccc(CCC(=O)O)cc2)n1`, the EC50 in [1] was 6170 nM. The Efficacy in data set [2] came out at 108%.

For the compound `O=C(O)CCc1ccc(C#Cc2ccnc(-c3ccccc3)c2)cc1`, the EC50 in [1] is 186 nM. For the same compound, in [2], the Efficacy stood at 97%.

In the case of `O=C(O)CCc1ccc(C#Cc2cccs2)cc1`, in data set [1], the EC50 is 251 nM. The Efficacy in data set [2] worked out at 97%.

On to `Cc1cnc(F)c(C#Cc2ccc(CCC(=O)O)cc2)c1`, for which the EC50 in data set [1] is 661 nM. In data set [2], the Efficacy was found to be 98%.

`Cc1c(C#Cc2ccc(CCC(=O)O)cc2)cc(Cl)nc1Cl`: the EC50 in [1] is 43.7 nM. Besides, the Efficacy in [2] is 91%.

Regarding `O=C(O)CCc1ccc(C#Cc2ccnc3cc(Cl)ccc23)cc1`, the EC50 in data set [1] was 79.4 nM. Also, in data set [2], the Efficacy turned out to be 125%.

The Papp is a coefficient for how fast a substance crosses the barrier. Regarding `CC(C(=O)O)c1cccc(C(=O)c2ccccc2)c1` (centres undefined) [KETOPROFEN], in [3], the Papp was 15.1 ×10⁻⁶ cm/s. The recovery in data set [4] turned out to be 80%.

With `Cc1cnc(F)cc1C#Cc1ccc(CCC(=O)O)cc1`, in data set [1], the EC50 was 178 nM. In addition, in [2], the Efficacy was found to be 99%.

Consider `O=C(O)CCc1ccc(C#Cc2ccc(Cl)nc2)cc1`, for which the EC50 in [1] was 708 nM. The Efficacy in [2] was found to be 98%.

On to `O=C(O)CCc1ccc(C#Cc2cccnc2Cl)cc1`, for which the half-maximal effective concentration (EC50) in [1] was 603 nM. Besides, the Efficacy in [2] amounted to 91%.

As to `C=CCc1c(C#Cc2ccc(CCC(=O)O)cc2)ccnc1Cl`, in data set [1], the EC50 was 316 nM. Besides, in data set [2], the Efficacy was found to be 97%.

For `Cc1c(C#Cc2ccc(CCC(=O)O)cc2)ccnc1F`, the EC50 in data set [1] was 120 nM. The Efficacy in data set [2] came out at 101%.

Consider `O=C(O)CCc1ccc(C#Cc2cncs2)cc1`, for which the EC50 in data set [1] was 3890 nM. Moreover, the Efficacy in [2] was determined as 99%.

For the compound `O=C(O)CCc1ccc(C#Cc2ccnc(Cl)c2Cc2ccccc2)cc1`, the EC50 in [1] was 794 nM. Also, in data set [2], the Efficacy was determined as 101%.

For the compound `O=C(O)CCc1ccc(C#Cc2ccncc2)cc1`, the EC50 in [1] is 4070 nM. Besides, the Efficacy in [2] worked out at 100%.

What is called solubility is the dissolved amount per volume that the medium holds. A low value points to little dissolved substance. One may read the logD as the decadic logarithm of the distribution of all forms, ionised or not, between an organic phase and buffer at a given pH. The low end stands for a more hydrophilic compound, the high end for a more lipophilic compound. As a reminder, the inhibition is the relative decrease from the control value, in per cent. The term Papp A→B denotes how fast a substance crosses the layer from the apical side. For the compound `Cc1ccccc1C#Cc1ccc(CCC(=O)O)cc1`, the solubility in [5] was 174 µM (≈ 46 µg/mL). For the same compound, the logD in [6] and in [17] was 2.34 in each case. The remaining at 288 h in [7] stood at 99.9%. Besides, the fraction unbound in data set [8] is 0.023. In addition, the Stability in [9] amounted to 26%. Also, the inhibition at 10 µM is -8% in data set [10]; -25% in data set [11]; -1% in data set [12]; 0% in [13]; -4% in [14]. In addition, the inhibition in data set [15] is 6.6%. Also, in [16], the Papp A→B amounted to 87 ×10⁻⁶ cm/s. The EC50 in [1] is 45.7 nM. Besides, in [2], the Efficacy worked out at 102%.

As for `O=C(O)C1CC1c1ccc(C#Cc2cc(Cl)nc(Cl)c2)cc1` (racemic), in data set [2], the Efficacy stood at 96%.

Regarding `O=C(O)CCc1ccc(C#Cc2ccnc(Cl)n2)cc1`, the EC50 in [1] is 9120 nM. In data set [2], the Efficacy was 131%.

`O=C(O)CCc1ccc(C#Cc2ccnc(Oc3ccccc3)c2)cc1`: the EC50 in data set [1] was 479 nM. For the same compound, in data set [2], the Efficacy was found to be 94%.

As to `O=C(O)CCc1ccc(C#Cc2ccnc(F)c2)cc1`, the EC50 in [1] is 513 nM. The Efficacy in [2] was found to be 98%.

With `COc1nccc(C#Cc2ccc(CCC(=O)O)cc2)n1`, the EC50 in [1] is 9550 nM. Moreover, in [2], the Efficacy was 109%.

As to `Cc1ccccc1-c1cc(C#Cc2ccc(CCC(=O)O)cc2)ccn1`, in [1], the EC50 was 1070 nM. The Efficacy in data set [2] stood at 92%.

Consider `Cc1cc(C#Cc2ccc(CCC(=O)O)cc2)ccn1`, for which, in [2], the Efficacy was 102%.

For the compound `COc1cc(C#Cc2ccc(CCC(=O)O)cc2)ccn1`, the EC50 in [1] was 525 nM. For the same compound, in data set [2], the Efficacy was 98%.

On to `O=C(O)CCc1ccc(C#Cc2ncccc2[N+](=O)[O-])cc1`, for which the Efficacy in [2] is 87%.

Regarding `Cc1c(C#Cc2ccc(CCC(=O)O)cc2)ccnc1Cl`, the EC50 in data set [1] was 135 nM. Further, the Efficacy in data set [2] worked out at 101%.

`O=C(O)CCc1ccc(C#Cc2ccnc(Cl)c2)cc1`: in data set [1], the half-maximal effective concentration (EC50) was 295 nM. Besides, the Efficacy in data set [2] was 94%.

For `Cc1cc(C#Cc2ccc(CCC(=O)O)cc2)nc(Cl)n1`, in data set [1], the EC50 was 2750 nM. The Efficacy in data set [2] amounted to 110%.

In the case of `O=C(O)CCc1ccc(C#Cc2cccnc2)cc1`, in data set [1], the EC50 is 6030 nM. In addition, in [2], the Efficacy is 96%.

For the compound `Cc1cnc(Cl)nc1C#Cc1ccc(CCC(=O)O)cc1`, the EC50 in data set [1] is 4270 nM. Moreover, the Efficacy in [2] was 121%.

Turning to `O=C(O)CCc1ccc(C#Cc2ccccn2)cc1`, in data set [1], the EC50 was 13200 nM. In data set [2], the Efficacy is 98%.

For the compound `Cc1ccsc1C#Cc1ccc(CCC(=O)O)cc1`, in data set [1], the EC50 was 75.9 nM. Also, in [2], the Efficacy stood at 100%.
